Experimental data from ChEMBL document CHEMBL1145212, “Fluorinated diaryl sulfides as serotonin transporter ligands: synthesis, structure-activity relationship study, and in vivo evaluation of fluorine-18-labeled compounds as PET imaging agents” (J Med Chem, 2005).

Experiments:
Conditions in all cases: tested as the 18F-labelled form
[1] = target: Sodium-dependent serotonin transporter (Rattus norvegicus) (UniProt P31652); assay: Specific binding of [18F]AFA in rat striatum after GBR-12935 treatment; n=3; type: functional, tissue-based
How it was run: (§1)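 Rats, three per group, were pretreated iv with blocker at 2 mg/kg in saline, or with saline as control, 10–15 min before tail-vein F-18 radioligand (about 20 µCi). Killed at 60 min and regional %ID/g determined. Specific binding = (region activity − cerebellum activity)/cerebellum activity; mean ± SD.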

[2] = target: Sodium-dependent serotonin transporter (Rattus norvegicus) (UniProt P31652); assay: Specific binding of [18F]AFA in rat thalamus after GBR-12935 treatment; n=3; type: functional, tissue-based; how it was run: as §1
[3] = target: Sodium-dependent serotonin transporter (Rattus norvegicus) (UniProt P31652); assay: Specific binding of [18F]-AFA in rat striatum after citalopram treatment; n=3; type: functional, tissue-based; how it was run: as §1
[4] = target: Sodium-dependent serotonin transporter (Rattus norvegicus) (UniProt P31652); assay: Specific binding of [18F]-AFA in rat striatum after nisoxetine treatment; n=3; type: functional, tissue-based; how it was run: as §1
[5] = target: Sodium-dependent serotonin transporter (Rattus norvegicus) (UniProt P31652); assay: Specific binding of [18F]AFA in rat thalamus after citalopram treatment; n=3; type: functional, tissue-based; how it was run: as §1
[6] = target: Sodium-dependent serotonin transporter (Rattus norvegicus) (UniProt P31652); assay: Specific binding of [18F]AFA in rat thalamus after nisoxetine treatment; n=3; type: functional, tissue-based; how it was run: as §1
[7] = target: Sodium-dependent serotonin transporter (Rattus norvegicus) (UniProt P31652); assay: Specific binding of [18F]AFA in rat hippocampus after GBR-12935 treatment; n=3; type: functional, tissue-based; how it was run: as §1
[8] = target: Sodium-dependent serotonin transporter (Rattus norvegicus) (UniProt P31652); assay: Specific binding of [18F]AFA in rat hypothalamus after GBR-12935 treatment; n=3; type: functional, tissue-based; how it was run: as §1
[9] = target: Sodium-dependent serotonin transporter (Rattus norvegicus) (UniProt P31652); assay: Specific binding of [18F]AFA in rat hippocampus after citalopram treatment; n=3; type: functional, tissue-based; how it was run: as §1
[10] = target: Sodium-dependent serotonin transporter (Rattus norvegicus) (UniProt P31652); assay: Specific binding of [18F]AFA in rat hippocampus after nisoxetine treatment; n=3; type: functional, tissue-based; how it was run: as §1
[11] = target: Sodium-dependent serotonin transporter (Rattus norvegicus) (UniProt P31652); assay: Specific binding of [18F]AFA in rat frontal cortex after GBR-12935 treatment; n=3; type: functional, tissue-based; how it was run: as §1
[12] = target: Sodium-dependent serotonin transporter (Rattus norvegicus) (UniProt P31652); assay: Specific binding of [18F]AFA in rat hypothalamus after citalopram treatment; n=3; type: functional, tissue-based; how it was run: as §1
[13] = target: Sodium-dependent serotonin transporter (Rattus norvegicus) (UniProt P31652); assay: Specific binding of [18F]AFA in rat hypothalamus after nisoxetine treatment; n=3; type: functional, tissue-based; how it was run: as §1
[14] = target: Sodium-dependent serotonin transporter (Rattus norvegicus) (UniProt P31652); assay: Specific binding of [18F]AFA in rat frontal cortex after citalopram treatment; n=3; type: functional, tissue-based; how it was run: as §1
[15] = target: Sodium-dependent serotonin transporter (Rattus norvegicus) (UniProt P31652); assay: Specific binding of [18F]AFA in rat frontal cortex after nisoxetine treatment; n=3; type: functional, tissue-based; how it was run: as §1
[16] = target: Sodium-dependent serotonin transporter (Rattus norvegicus) (UniProt P31652); assay: Specific binding in rat hypothalamus at 10 min postinjection in vivo; type: functional, organism-based
How it was run: (§2)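 Male Sprague-Dawley rats, n=3 per time point, received about 20 µCi of F-18 radioligand in saline iv by tail vein and were killed at 10–120 min. %ID/g was measured with decay and tail-residual correction. Hypothalamic specific binding = (%ID/g hypothalamus − %ID/g cerebellum)/%ID/g cerebellum; mean ± SD.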

[17] = target: Sodium-dependent serotonin transporter (Rattus norvegicus) (UniProt P31652); assay: Specific binding in rat hypothalamus at 30 min postinjection in vivo; type: functional, organism-based; how it was run: as §2
[18] = target: Sodium-dependent serotonin transporter (Rattus norvegicus) (UniProt P31652); assay: Specific binding in rat hypothalamus at 60 min postinjection in vivo; type: functional, organism-based; how it was run: as §2
[19] = target: Sodium-dependent serotonin transporter (Rattus norvegicus) (UniProt P31652); assay: Specific binding in rat hypothalamus at 90 min postinjection in vivo; type: functional, organism-based; how it was run: as §2
[20] = target: Sodium-dependent serotonin transporter (Rattus norvegicus) (UniProt P31652); assay: Specific binding in rat hypothalamus at 120 min postinjection in vivo; type: functional, organism-based; how it was run: as §2
[21] = species: Rattus norvegicus; assay: Regional uptake of [18F]AFA in blood of rat pretreated with compound 7f; n=3; type: functional, organism-based
[22] = species: Rattus norvegicus; assay: Regional uptake of [18F]AFA in cerebellum of rat pretreated with compound 7f; n=3; type: functional, organism-based
[23] = species: Rattus norvegicus; assay: Regional uptake of [18F]-AFA in blood of rat pretreated with compound GBR-12935; n=3; type: functional, organism-based
How it was run: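 Male Sprague-Dawley rats, three per group, received blocker (2 mg/kg iv in saline) or saline only (controls) 10–15 min before about 20 µCi of tail-vein F-18 radioligand. Killed 60 min after tracer. Blood and brain regions weighed and gamma-counted. %ID/g was decay- and tail-corrected; mean ± SD.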

[24] = species: Rattus norvegicus; assay: Regional uptake of [18F]AFA in hippocampus of rat pretreated with compound 7f; n=3; type: functional, organism-based

Sodium-dependent serotonin transporter (Rattus norvegicus), sequence (P31652 whole entry): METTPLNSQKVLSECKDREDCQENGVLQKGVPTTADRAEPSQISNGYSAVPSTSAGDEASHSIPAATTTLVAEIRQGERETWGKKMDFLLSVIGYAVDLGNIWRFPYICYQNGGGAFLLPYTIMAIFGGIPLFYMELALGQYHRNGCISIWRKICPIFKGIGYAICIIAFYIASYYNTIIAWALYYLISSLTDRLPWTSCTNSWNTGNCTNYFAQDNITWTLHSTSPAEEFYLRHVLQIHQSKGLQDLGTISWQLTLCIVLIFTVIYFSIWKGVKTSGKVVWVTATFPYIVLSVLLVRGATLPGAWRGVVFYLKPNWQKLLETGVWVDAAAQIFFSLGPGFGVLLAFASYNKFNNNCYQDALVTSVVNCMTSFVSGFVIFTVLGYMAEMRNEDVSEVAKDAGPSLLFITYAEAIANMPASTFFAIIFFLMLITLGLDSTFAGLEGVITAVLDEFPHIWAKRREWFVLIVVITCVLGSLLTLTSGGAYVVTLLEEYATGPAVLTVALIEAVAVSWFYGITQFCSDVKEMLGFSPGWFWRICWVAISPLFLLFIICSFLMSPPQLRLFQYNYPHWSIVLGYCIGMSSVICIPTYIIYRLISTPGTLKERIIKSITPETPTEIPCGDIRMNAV

CN(C)Cc1ccccc1Sc1ccc(CCCF)cc1N gave a Specific binding [1] of 0.84 %ID/g, a Specific binding [2] of 0.98 %ID/g and a Specific binding [3] of 0.45 %ID/g. For the same compound, the Specific binding [4] was 0.58 %ID/g, the Specific binding [5] was 0.74 %ID/g and the Specific binding [6] was 0.88 %ID/g. It also gave a Specific binding [7] of 0.77 %ID/g, a Specific binding [8] of 0.87 %ID/g and a Specific binding [9] of 0.32 %ID/g. The Specific binding [10] was 1.02 %ID/g, the Specific binding [11] was 0.64 %ID/g and the Specific binding [12] was 0.66 %ID/g. For the same compound, the Specific binding [13] was 0.84 %ID/g, the Specific binding [14] was 0.84 %ID/g and the Specific binding [15] was 0.72 %ID/g. For the same compound, the Specific binding [16] was 0.34 %ID/g, the Specific binding [17] was 0.57 %ID/g and the Specific binding [18] was 0.85 %ID/g. It also gave a Specific binding (dimensionless ratio) [19] of 1.85, a Specific binding (dimensionless ratio) [20] of 2.4 and an Uptake [21] of 0.07 %ID/g. It also gave an Uptake [22] of 0.08 %ID/g, an Uptake [23] of 0.09 %ID/g and an Uptake [24] of 0.08 %ID/g.
